Test results as given in ChEMBL document CHEMBL2062496, “Identification of a sirtuin 3 inhibitor that displays selectivity over sirtuin 1 and 2” (Eur J Med Chem, 2012).
Active and inactive are the calls of the source. The rule behind the calls is not given here.

What was measured:
U-251 = experiment: Growth inhibition of human U251 cells assessed as cell growth at 10 uM after 48 hrs by MTT assay; values are per cent of control; conditions: U-251, 48 h
SF-539 = experiment: Growth inhibition of human SF539 cells assessed as cell growth at 10 uM after 48 hrs by MTT assay; values are per cent of control; conditions: SF-539, 48 h
HCC 2998 = experiment: Growth inhibition of human HCC2998 cells assessed as cell growth at 10 uM after 48 hrs by MTT assay; values are per cent of control; conditions: HCC 2998, 48 h
SK-MEL-28 = experiment: Increase in superoxide level in human SK-MEL-28 cells maintained in medium containing GF and glucose at 100 uM after 24 hrs by DHE-based fluorescence ssay; assay type: functional, cell-based
Procedure, shortened: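 Cells (SK-MEL-28) were kept 24 h in growth medium (DMEM + 10% serum) with or without 100 µM compound; antimycin was the positive control. They were labelled at 37 °C with DHE (10 µmol/L, 1% DMSO) in Locke's containing 5 mmol/L pyruvate for 40 min, stopped on ice and trypsinized. Flow-cytometric MFI of 10,000 cells, corrected for unlabelled autofluorescence; 3–4 separate experiments.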

OVCAR-4 = experiment: Growth of human OVCAR4 cells assessed as cell growth at 10 uM after 48 hrs by MTT assay; conditions: OVCAR-4, 48 h
MDA-MB-468 = experiment: Growth of human MDA-MB-468 cells assessed as cell growth at 10 uM after 48 hrs by MTT assay; conditions: MDA-MB-468, 48 h
RPMI-8226 = experiment: Growth inhibition of human RPMI8226 cells assessed as cell growth at 10 uM after 48 hrs by MTT assay; values are per cent of control; conditions: RPMI-8226, 48 h
[1] = Growth inhibition of human Hs 578T cells assessed as cell growth at 10 uM after 48 hrs by MTT assay; values are per cent of control

c1cncc(-c2cnn[nH]2)c1
growth, % of control at 10 µM (U-251): 111% | growth, % of control at 10 µM (SF-539): 106% | growth, % of control at 10 µM (HCC 2998): 77.3% | Activity (SK-MEL-28): Active | growth, % of control at 10 µM (OVCAR-4): 47.4% | growth, % of control at 10 µM (MDA-MB-468): 104% | growth, % of control at 10 µM (RPMI-8226): 66.9% | growth, % of control at 10 µM [1]: 118%
